In ChEMBL document CHEMBL1125823, “2-Phenylindole-linked [2-(aminoalkyl)pyridine]dichloroplatinum(II): complexes with a selective action on estrogen receptor positive mammary tumors” (1991):

Legend:
[1] = target: T1, Estrogen receptor (Mus musculus) (UniProt O08537+P19785); assay: Uterotrophic effect in mice as relative uterine weight(mg) at 250 ug (control = 14.6+/-2.7); assay type: functional, tissue-based
In short: (§1)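 Immature mice dosed sc per animal on three consecutive days; vehicle controls. Killed and weighed 24 h after last injection; uteri fixed in Bouin solution 2 h, washed with alcoholic LiCl, dried at 100 °C for 24 h. Relative uterus weight = uterine dry weight (mg)/body weight (g) × 100; mean of 6-10 animals ± SD.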
Target sequence in this assay (P19785 whole entry, looked up, chain 1 of 2): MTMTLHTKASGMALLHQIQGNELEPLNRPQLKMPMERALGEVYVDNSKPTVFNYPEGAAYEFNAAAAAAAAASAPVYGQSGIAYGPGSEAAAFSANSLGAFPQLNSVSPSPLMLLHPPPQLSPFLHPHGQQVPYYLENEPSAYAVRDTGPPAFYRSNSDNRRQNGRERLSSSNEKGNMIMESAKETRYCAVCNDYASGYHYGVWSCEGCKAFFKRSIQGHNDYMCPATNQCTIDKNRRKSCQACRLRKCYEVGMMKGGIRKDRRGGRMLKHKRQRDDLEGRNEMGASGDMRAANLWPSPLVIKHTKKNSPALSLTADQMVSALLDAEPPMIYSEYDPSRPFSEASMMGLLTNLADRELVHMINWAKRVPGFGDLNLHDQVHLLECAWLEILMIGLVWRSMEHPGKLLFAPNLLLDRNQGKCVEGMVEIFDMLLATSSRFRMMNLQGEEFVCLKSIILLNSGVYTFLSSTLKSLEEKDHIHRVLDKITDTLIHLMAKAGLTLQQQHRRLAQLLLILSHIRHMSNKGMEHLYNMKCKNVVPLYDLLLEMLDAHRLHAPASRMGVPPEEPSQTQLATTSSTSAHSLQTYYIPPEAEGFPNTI
Target sequence in this assay (O08537 whole entry, looked up, chain 2 of 2): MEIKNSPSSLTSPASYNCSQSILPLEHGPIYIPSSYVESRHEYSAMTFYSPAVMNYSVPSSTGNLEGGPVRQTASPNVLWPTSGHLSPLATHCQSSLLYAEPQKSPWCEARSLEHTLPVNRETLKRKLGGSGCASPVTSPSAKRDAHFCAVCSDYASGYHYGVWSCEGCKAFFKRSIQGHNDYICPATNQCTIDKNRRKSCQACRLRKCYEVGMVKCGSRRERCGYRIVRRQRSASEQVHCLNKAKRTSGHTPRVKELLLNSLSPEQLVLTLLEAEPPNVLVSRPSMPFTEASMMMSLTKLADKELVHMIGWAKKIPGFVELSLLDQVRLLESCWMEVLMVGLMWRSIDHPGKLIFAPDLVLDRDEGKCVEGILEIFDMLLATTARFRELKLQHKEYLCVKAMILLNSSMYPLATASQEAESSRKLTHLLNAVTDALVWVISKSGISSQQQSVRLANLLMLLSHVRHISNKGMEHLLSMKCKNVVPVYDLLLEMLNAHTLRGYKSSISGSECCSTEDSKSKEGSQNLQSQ

MCF7 [2] = assay: Effect on [3H]thymidine incorporation into estrogen receptor positive MCF-7 human breast cancer cells at 5x10E-6M (control = 43.4+/-1.8); assay type: functional
In short: (§2)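 MCF-7 cells in improved MEM with glutamine, gentamycin and 5% newborn calf serum, switched to charcoal-treated serum two weeks ahead; phenol red present; 37 °C, 5% CO2. About 2×10^4 cells plated per well; compound in 0.1% DMF added 2 days later, renewed on day 4; labelled 3 days later with 1 μCi [3H]thymidine per well for 2 h; cpm/dish, mean of six dishes ± SD.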

MCF7 [3] = assay: Effect on [3H]thymidine incorporation into estrogen receptor positive MCF-7 human breast cancer cells at 1x10E-6M; assay type: functional
In short: (§3)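 MCF-7 cells were grown in MEM with charcoal-treated 5% newborn calf serum and phenol red, then treated with compounds in 0.1% DMF (renewed on day 4) alongside DMF controls. They were labeled 3 days later with 1 µCi [³H]thymidine per well for 2 h, and incorporated radioactivity per dish was measured; mean of six dishes ± SD; % T/C.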

[4] = target: T1, Estrogen receptor (Mus musculus); assay: Percent inhibition of estrone stimulated uterotrophic effect in mice at 250 ug; assay type: functional
In short: (§4)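 Immature mice given test compound per animal sc on three consecutive days together with 0.4 μg estrone/animal/day. Killed 24 h after last injection; uteri fixed in Bouin, dried 100 °C 24 h and weighed. Inhibition = 100 − [(W_S,T − W_V)/(W_S − W_V) × 100] using relative uterus weights; 6-10 animals; Wilcoxon-Mann-Whitney U test.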
Target sequence in this assay (P19785 whole entry, looked up, chain 1 of 2): as the sequence (P19785 whole entry, looked up, chain 1 of 2) above
Target sequence in this assay (O08537 whole entry, looked up, chain 2 of 2): as the sequence (O08537 whole entry, looked up, chain 2 of 2) above

MCF7 [5] = assay: Effect on [3H]thymidine incorporation into estrogen receptor positive MCF-7 human breast cancer cells at 1x10E-6M (control = 43.4+/-1.8); assay type: functional; in short: as §3
MCF7 [6] = assay: Effect on [3H]thymidine incorporation into estrogen receptor positive MCF-7 human breast cancer cells at 5x10E-6M; assay type: functional; in short: as §2
MCF7 [7] = assay: Effect on Estrogen receptor positive MCF-7 human breast cancer cell proliferation at 1x10E-6M (control = 62.3+/-8.8); assay type: functional
In short: (§5)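 MCF-7 cells were kept in MEM with 5% charcoal-treated newborn calf serum and phenol red for 2 weeks, then about 2×10^4 cells were plated per well. Compounds in 0.1% DMF were added 2 days later and renewed on day 4; DMF alone served as control. Coulter cell counts were taken on day 5; mean of six dishes ± SD; % T/C.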

[8] = target: T1, Estrogen receptor (Mus musculus); assay: Uterotrophic effect in mice as relative uterine weight(mg) at 25 ug (control = 14.6+/-2.7); assay type: functional, tissue-based; in short: as §1
Target sequence in this assay (P19785 whole entry, looked up, chain 1 of 2): as the sequence (P19785 whole entry, looked up, chain 1 of 2) above
Target sequence in this assay (O08537 whole entry, looked up, chain 2 of 2): as the sequence (O08537 whole entry, looked up, chain 2 of 2) above

MCF7 [9] = assay: Effect on Estrogen receptor positive MCF-7 human breast cancer cell proliferation at 1x10E-6M; assay type: functional; in short: as §5
MCF7 [10] = assay: Effect on Estrogen receptor positive MCF-7 human breast cancer cell proliferation at 5x10E-6M (control = 62.3+/-8.8); assay type: functional; in short: as §5
MCF7 [11] = assay: Effect on Estrogen receptor positive MCF-7 human breast cancer cell proliferation at 5x10E-6M; assay type: functional; in short: as §5
[12] = target: T1, Estrogen receptor (Mus musculus); assay: Anti-uterotrophic effect in mice as relative uterine weight(mg) at 250 ug; assay type: functional
In short: (§6)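 Immature mice received the compound sc per animal on three consecutive days, alone or with 0.4 µg estrone per animal per day. Uteri were taken 24 h after the last injection, Bouin-fixed, dried at 100 °C for 24 h and weighed. Relative uterus weight = dry weight (mg)/body weight (g) × 100; mean of 6-10 animals ± SD; Mann-Whitney U test.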
Target sequence in this assay (P19785 whole entry, looked up, chain 1 of 2): as the sequence (P19785 whole entry, looked up, chain 1 of 2) above
Target sequence in this assay (O08537 whole entry, looked up, chain 2 of 2): as the sequence (O08537 whole entry, looked up, chain 2 of 2) above

[13] = target: T1, Estrogen receptor (Mus musculus); assay: Anti-uterotrophic effect in mice as relative uterine weight(mg) at 150 ug; assay type: functional; in short: as §6
Target sequence in this assay (O08537 whole entry, looked up): as the sequence (O08537 whole entry, looked up, chain 2 of 2) above
Target sequence in this assay (P19785 whole entry, looked up): as the sequence (P19785 whole entry, looked up, chain 1 of 2) above

[14] = target: T1, Estrogen receptor (Mus musculus); assay: Uterotrophic effect in mice as relative uterine weight(mg) at 150 ug (control = 12.3+/-3.7); assay type: functional, tissue-based; in short: as §1
Target sequence in this assay (O08537 whole entry, looked up): as the sequence (O08537 whole entry, looked up, chain 2 of 2) above
Target sequence in this assay (P19785 whole entry, looked up): as the sequence (P19785 whole entry, looked up, chain 1 of 2) above

MCF7 [15] = assay: Effect on [3H]thymidine incorporation into estrogen receptor positive MCF-7 human breast cancer cells at 1*10^-6 M (control = 28.2+/-3.0); assay type: functional; in short: as §3
MCF7 [16] = assay: Effect on Estrogen receptor positive MCF-7 human breast cancer cell proliferation at 5x10E-6M (control = 66.9+/-7.0); assay type: functional; in short: as §5
MCF7 [17] = assay: Effect on Estrogen receptor positive MCF-7 human breast cancer cell proliferation at 1x10E-6M (control = 66.9+/-7.0); assay type: functional; in short: as §5
[18] = target: T1, Estrogen receptor (Mus musculus); assay: Anti-uterotrophic effect in mice as relative uterine weight(mg) at 15 ug; assay type: functional; in short: as §6
Target sequence in this assay (O08537 whole entry, looked up): as the sequence (O08537 whole entry, looked up, chain 2 of 2) above
Target sequence in this assay (P19785 whole entry, looked up): as the sequence (P19785 whole entry, looked up, chain 1 of 2) above

[19] = target: T1, Estrogen receptor (Mus musculus); assay: Percent inhibition of estrone stimulated uterotrophic effect in mice at 15 ug; assay type: functional; in short: as §4
Target sequence in this assay (O08537 whole entry, looked up): as the sequence (O08537 whole entry, looked up, chain 2 of 2) above
Target sequence in this assay (P19785 whole entry, looked up): as the sequence (P19785 whole entry, looked up, chain 1 of 2) above

[20] = target: T1, Estrogen receptor (Mus musculus); assay: Percent inhibition of estrone stimulated uterotrophic effect in mice at 150 ug; assay type: functional; in short: as §4
Target sequence in this assay (O08537 whole entry, looked up): as the sequence (O08537 whole entry, looked up, chain 2 of 2) above
Target sequence in this assay (P19785 whole entry, looked up): as the sequence (P19785 whole entry, looked up, chain 1 of 2) above

[21] = target: T1, Estrogen receptor (Mus musculus); assay: Uterotrophic effect in mice as relative uterine weight(mg) at 15 ug (control = 12.3+/-3.7); assay type: functional, tissue-based; in short: as §1
Target sequence in this assay (O08537 whole entry, looked up): as the sequence (O08537 whole entry, looked up, chain 2 of 2) above
Target sequence in this assay (P19785 whole entry, looked up): as the sequence (P19785 whole entry, looked up, chain 1 of 2) above

MCF7 [22] = assay: Effect on [3H]thymidine incorporation into estrogen receptor positive MCF-7 human breast cancer cells at 5x10E-6M (control = 28.2+/-3.0); assay type: functional; in short: as §2
[23] = target: T1, Estrogen receptor (Mus musculus); assay: Uterotrophic effect in mice as relative uterine weight(mg) at 25 ug (control = 12.3+/-3.7); assay type: functional, tissue-based; in short: as §1
Target sequence in this assay (P19785 whole entry, looked up, chain 1 of 2): as above
Target sequence in this assay (O08537 whole entry, looked up, chain 2 of 2): as the sequence (O08537 whole entry, looked up, chain 2 of 2) above

[24] = target: T1, Estrogen receptor (Mus musculus); assay: Uterotrophic effect in mice as relative uterine weight(mg) at 250 ug (control = 12.3+/-3.7); assay type: functional, tissue-based; in short: as §1
Target sequence in this assay (P19785 whole entry, looked up, chain 1 of 2): as the sequence (P19785 whole entry, looked up, chain 1 of 2) above
Target sequence in this assay (O08537 whole entry, looked up, chain 2 of 2): as the sequence (O08537 whole entry, looked up, chain 2 of 2) above

Relative uterus weight [12]	Compound	T/C (MCF7 [3])	T/C (MCF7 [6])	T/C (MCF7 [9])	T/C (MCF7 [11])	Activity (MCF7 [15])	Cell no/dish (MCF7 [16])	Cell no/dish (MCF7 [17])	Activity (MCF7 [22])	also measured
51.8 mg	[5-hydroxy-3-methyl-2-(4-hydroxyphenyl)-1-[omega-[(2-pyridylmethyl)amino]butyl]indole]dichloroplatinum (II) complex	88%	68%	89%	79%	–	–	–	–	Relative uterus weight [1]: 14.8 mg; Activity (MCF7 [2]): 29500; inhibition [4]: 5%; Activity (MCF7 [5]): 38400; Cell no/dish (MCF7 [7]): 554000; Relative uterus weight [8]: 21.5 mg; Cell no/dish (MCF7 [10]): 489000
–	Cc1c(-c2ccc(O)cc2)n(CCCCCNCc2ccccn2)c2ccc(O)cc12	76%	67%	64%	43%	21600	287000	430000	18900	Relative uterus weight [13]: 44 mg; Relative uterus weight [14]: 13.3 mg; Relative uterus weight [18]: 42.6 mg; inhibition [19]: 9%; inhibition [20]: 5%; Relative uterus weight [21]: 16.4 mg
46.6 mg	[5-hydroxy-3-methyl-2-(4-hydroxyphenyl)-1-[omega-[(2-pyridylmethyl)amino]pentyl]indole]dichloroplatinum (II) complex	60%	54%	101%	85%	16900	571000	674000	15200	Relative uterus weight [23]: 16.3 mg; Relative uterus weight [24]: 22.1 mg
